Assay outcomes from PubChem.
TAAR1 agonist = agonists of human TAAR1. CHO RD-HGA16 TAAR1, Fluo-8 calcium fluorescence; vehicle wells 0%, saturating PEA agonist 100%. AID 624467. Q96RJ0. activation, % at 3 µM. 360,000 tested, 0.99% active;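 active = activation above the mean activation of all test compounds in the run plus 3 SD, cut at about 38% in these data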
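Signal – calcium-sensitive Fluo-8 signal, excitation 470-495, emission 515-575 nm · System – RD-HGA16 (CHO) cells co-expressing Gα16 and hTAAR1 · Incubation – 17-24 h seeding, 75 min 37 °C dye, 30 min RT · Compound dosing – 3 µM single concentration · Repeats – no replicates (n 1)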
CHRM1 PAM = human CHRM1 positive allosteric modulation. P11229. activation, % at 3 µM. 360,000 tested, 0.088% active. CHO-K1 hM1, Fluo-8 calcium fluorescence, ACh EC20; 0% = ACh EC20, 100% = maximal ACh; in the data active = activation above about 19%, passing the limit was not always enough
Target sequence (P11229 whole entry, looked up): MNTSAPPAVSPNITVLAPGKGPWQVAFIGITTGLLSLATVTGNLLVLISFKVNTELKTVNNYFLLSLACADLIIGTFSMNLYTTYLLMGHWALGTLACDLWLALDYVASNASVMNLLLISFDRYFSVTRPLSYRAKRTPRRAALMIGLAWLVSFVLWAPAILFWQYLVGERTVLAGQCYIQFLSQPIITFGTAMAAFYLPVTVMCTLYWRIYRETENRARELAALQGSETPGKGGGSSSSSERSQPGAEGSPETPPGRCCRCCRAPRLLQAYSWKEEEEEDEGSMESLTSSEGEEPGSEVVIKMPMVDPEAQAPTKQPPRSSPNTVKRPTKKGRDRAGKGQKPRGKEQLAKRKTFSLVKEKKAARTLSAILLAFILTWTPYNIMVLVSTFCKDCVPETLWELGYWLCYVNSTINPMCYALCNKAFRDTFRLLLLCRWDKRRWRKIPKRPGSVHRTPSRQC
CHRM1 agonist = human M1 muscarinic receptor agonism. activation, % at 3 µM. 360,000 tested, 0.33% active. P11229. CHO-K1 hM1, Fluo-8 calcium fluorescence, agonist mode; 0% DMSO, 100% acetylcholine EC100;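 active = activation above the run's mean compound activation plus 3 SD, cut at about 16% in these data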;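 also: peak over basal fluorescence ratio within a 140 s kinetic read after compound addition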
TAAR1 antag = antagonists of human TAAR1. CHO RD-HGA16 TAAR1, Fluo-8 calcium fluorescence, antagonist. AID 624466. 360,000 tested, 1.5% active. inhibition, % at 3 µM. Q96RJ0;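 active = inhibition above a per-plate cutoff, the mean inhibition of test compounds on that plate plus 3 SD, cut at about 49% in these data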
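System: RD-HGA16 CHO cells with stable hTAAR1 and Gα16 | Probe or stimulus: EC80 β-phenethylamine stimulus | Dosing: 3 µM, single point | Times: Dye loading 75 min at 37 °C, then 30 min room temperature | Measured by: Fluo-8 calcium-sensitive fluorescence | Read-out basis: % inhibition of agonist calcium response | Replicates: n of 1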
M1 antag = antagonists of human M1 muscarinic receptor | P11229 | CHO-K1 hM1, Fluo-8 calcium fluorescence, ACh EC80 antagonist | inhibition, % at 3 µM | 360,000 tested, 1.3% active;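 active = percent inhibition above its own plate's cutoff, namely the mean of that plate's compound wells plus 3 SD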;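 also: peak over basal fluorescence ratio during 140 s after agonist addition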
Numbers stand for hits; – = inactive; · = no result shown. Only some compounds are listed: those with a hit (about 3.4% of all), similar ones and a draw of the others.

SMILES	TAAR1 agonist	CHRM1 PAM	CHRM1 agonist	TAAR1 antag	M1 antag
O=C(CNC(=O)c1[nH]cnc1C(=O)N[C@@H](Cc1ccccc1)C(=O)OCc1ccccc1)OCc1ccccc1	–	–	–	64	–
NC(=S)N=Nc1c(O)n(Cc2ccccc2)c2ccccc12	–	–	–	–	–
CCOc1c(Br)cc(C(=O)Nc2cccc(S(=O)(=O)N3CCOCC3)c2)cc1OC	–	–	–	–	–
O=C(Cn1c(C(F)(F)F)nc2ccccc21)OCC(=O)c1c[nH]c2ccccc12	–	–	–	–	–
CN1CCN(C(=O)/C(=C/c2ccc(F)cc2)NC(=O)c2ccccc2)CC1	–	–	–	–	–
O=C(CN1CCOCC1)Nc1scc2c1c(=O)oc1ccccc12	–	–	–	53.2	–
CCc1cc(C(=O)OCC(=O)N2CCC(c3ccccc3)=N2)sc1C	–	–	–	–	48
C=CCOn1c(=O)c(-c2ccc(F)cc2)[n+]([O-])c2ccccc21	–	–	–	–	–
CCOc1ccc(N=C2NC(=O)S/C2=C\c2ccc(N(C)C)cc2)cc1	–	–	–	57	–
CCN(CC)S(=O)(=O)c1cccc(NC2=NCCCCC2)c1	–	–	–	–	27
CCCCN(C(C)=O)c1ccc2c(c1)C1CC2CCN1C(=O)OCc1ccccc1 (stereo unspecified)	–	–	–	–	34
Cc1ccc(CN2CCN(C(=O)/C=C/[C@H]3O[C@@H](n4cc(C)c(=O)[nH]c4=O)C[C@@H]3O)CC2)cc1	–	–	–	–	–
c1ccc(CCNc2ncnc3scc(C4COc5ccccc5O4)c23)cc1 (stereo unspecified)	–	–	–	70.7	–
COc1ccc(-c2ccc3c(c2)S(=O)(=O)c2cccc(C(=O)N4CCN(c5ccccn5)CC4)c2C3=O)cc1OC	–	–	–	–	–
O=C(C(=O)N1CCC(CNS(=O)(=O)c2ccccc2OC(F)(F)F)CC1)c1cc2ccccc2o1	–	·	·	–	·
C[C@H](NC(=O)c1nc[nH]c1C(=O)NCCCCCNC(=O)OC(C)(C)C)C(=O)OCc1ccccc1	–	–	–	76	45
N#C/C(=C/c1ccc(N2CCOCC2)o1)c1ccc(Br)cc1	–	–	–	57.1	–
COc1ccc(/C=N/n2c(-c3ccco3)nc3ccccc3c2=O)cc1	–	–	–	–	–
O=C(Nc1ccc(Cc2ccncc2)cc1)c1ccc(S(=O)(=O)N2CCCC2)cc1	–	–	–	57	–
CCN(CC)CCn1c2ccccc2c2n[nH]c(=S)nc21	–	–	–	–	35.8
CCOC(=O)CNC(=O)c1cnc(Nc2ccccc2OC)c2ccccc12	–	–	–	–	–
CCOc1cc(/C=C2\COc3ccccc3C2=O)cc(Br)c1OCC(=O)N(C)C	–	–	–	–	–
Cc1nnc(SCC(=O)Nc2ccc(-c3nc4ccccc4s3)cc2)s1	–	–	–	–	–
CCOc1ccc(CN2CCNC(=O)C2CC(=O)NCCc2ccccn2)cc1 (stereo unspecified)	–	–	–	–	–
CCCCn1c(N)c(N(CC(C)C)C(=O)c2cccc(S(=O)(=O)N(CC)c3ccccc3)c2)c(=O)[nH]c1=O	–	–	–	–	–
SMILES	TAAR1 agonist	CHRM1 PAM	CHRM1 agonist	TAAR1 antag	M1 antag
CCN(CC)CCCn1c(C)cc2c(c1=O)C(c1cccc(Cl)c1)C(C#N)=C(N)O2 (stereo unspecified)	–	–	–	–	60
CC(C)OC(=O)c1c2c(n3ccccc13)C(=O)c1ccccc1C2=O	40	–	–	–	–
COc1ccc(-c2ccc3c(c2)S(=O)(=O)c2cccc(C(=O)N4CCN(C5CCCCC5)CC4)c2C3=O)cc1OC	–	–	–	51.6	–
O=C(C1CCCN(c2ncnc3c2nc2n3CCCCC2)C1)N1CCN(c2ccc(Cl)cc2)CC1 (stereo unspecified)	38	–	–	77	–
O=C1NC[C@H](CCCCN2C[C@H](Cc3ccc(O)cc3)N(CCc3ccccc3)C(=O)C2=O)N(Cc2ccccc2)C1=O	–	·	·	–	·
O=c1ccoc2ccccc12	–	–	–	–	–
Cc1ccc(SCc2nc(-c3ccccc3)no2)cc1	–	–	–	–	–
C[C@H]1Cn2cnc(C(=O)Nc3cccc(Cl)c3)c2C(=O)N1	–	–	–	–	–
CCN(CC)CCNC(=O)c1ccc(NC(=O)c2cccc(S(=O)(=O)N3CCCCCC3)c2)cc1	–	–	–	–	101
O=C(Nc1cccc(S(=O)(=O)N2CCOCC2)c1)c1cc(S(=O)(=O)N2CCOCC2)c(Cl)cc1Cl	–	–	–	76	36
Cc1ccc2c(c1C)-c1c(ccc(C)c1C)C(=O)C2=O	–	–	–	62	–
Cn1cc(S(=O)(=O)NCCc2ccccc2)c(=O)n(C)c1=O	–	–	–	–	–
CCN(CC)c1ccc(/C=C(/C#N)C(=O)NC(C)C)o1	–	–	–	–	–
CCOC(=O)C1CCCN(CCC(=O)Nc2cccc(Cl)c2C)C1 (stereo unspecified)	–	–	21.8	–	–
O=S(=O)(NC1CCN(Cc2ccccc2)CC1)c1ccc(Cl)cc1	–	–	–	–	52
Cc1ccccc1N1CCN(C2CCCN(C(=O)CCC(=O)N(C)C)C2)CC1 (stereo unspecified)	–	–	–	–	–
CC1(C)CC(NC(=O)c2ccc(Cl)c(Cl)c2)CC(C)(C)N1	–	–	–	–	–
O=c1cc2oc3cc(O)c(O)cc3c(-c3ccccc3O)c-2cc1O	·	–	26	·	–
CC12CNCC(C)(CN(C(c3ccccc3)c3ccccc3)C1)C2	–	–	–	–	58.9
COC(=O)c1sccc1NC(=O)Nc1ccc(Cl)c(Cl)c1	–	–	–	54	–
CC1CCC(NS(=O)(=O)c2ccc(N3CCCC3=O)cc2)CC1 (stereo unspecified)	–	–	–	–	46
CCOC(=O)C1=C(COC(=O)/C=C/c2ccccc2F)NC(=O)NC1C (stereo unspecified)	–	–	–	56	27
O=C(O)COCC(=O)N1CCN(C(c2ccccc2)c2ccccc2)CC1	–	–	–	–	58
O=C(c1ccc(OC2CCN(CCCc3ccccc3)CC2)cc1)N1CCCC1	–	–	–	–	42.4
CN1CCN(c2ccc(NC(=O)c3cccc(S(=O)(=O)N4CCCC4)c3)cc2)CC1	–	–	–	–	47
N/C(=N\OC(=O)CSc1ccccc1)c1ccccn1	–	28	–	–	–
O=C(Nc1nc(OCC(F)(F)F)cnc1/C=C\c1ccccc1)c1ccsc1	–	–	–	57	–
